High-throughput results: PubChem, several laboratories
Diaphorase inh – diaphorase inhibitors and chemical oxidizers, primary screen, counter-screen for diaphorase-coupled primary assays, biochemical, uHTS, resorufin fluorescence. diaphorase resazurin-to-resorufin fluorescence, NADH, 16 min; bacterial (C. kluyveri) enzyme, not human. inhibition, % at 20 µM. actives 0.69% (n = 190,000). AID 1217, 2008;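 active = primary screen inhibition at 20 µM above a set limit, cut at about 50% in these data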;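 also: plate controls were DMSO with full reaction for no effect and wells lacking NADH for full effect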
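Assay system: diaphorase enzyme from Clostridium kluyveri; Input: enzyme working solution with 0.14 U/mL diaphorase; Timing: 16 min at room temperature; Technique: resorufin fluorescence, excitation 544 nm, emission 590 nm; Benchmarks: positive control minus NADH, DMSO neutral control.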
Redox H2O2 prof – compounds producing H2O2 with reducing agent – biochemical, NIH compound library profiling, artefact control for MLSCN library redox annotation, primary screen; DTT-dependent redox cycling H2O2, phenol red/HRP absorbance; 100% = 100 µM peroxide control, 0% = buffer; activation, % at 10 µM; actives 0.03% (n = 200,000);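 active = activation of at least 50% relative to the plate's high and low controls in the primary single-dose screen; inactive = activation below 50%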;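 also: compound incubated with DTT at 0.8 mM final as the reducing agent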
G6PDH counter – L. mesenteroides G6PDH inhibitors, counter-screen for G6PDH-coupled screening assays, biochemical, Leuconostoc mesenteroides enzyme. Purified L. mesenteroides G6PDH, diaphorase/resazurin coupled fluorescence, 45 min. glucose-6-phosphate dehydrogenase [Leuconostoc mesenteroides]. actives 0.12% (n = 200,000). inhibition, % at 5 µM
Diaphorase act – compounds boosting diaphorase resazurin reduction – biochemical, uHTS, resorufin fluorescence, counter-screen for diaphorase-coupled primary assays, primary screen; Diaphorase/resazurin coupled assay, 16 min; active compounds read high; 1 = vehicle wells, 0 = NADH-free wells; AID 1229, 2008; actives 0.005% (n = 190,000); activation factor at 20 µM;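 active = diaphorase activity raised at least twofold by the compound at 20 µM; inactive = activation factor below 2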
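Assay system: bacterial diaphorase enzyme (C. kluyveri) / Input: enzyme 0.07 U/mL final / Medium: 50 mM HEPES pH 7.4 with 4.542 mM MgCl2, 0.005% Tween 20 / Doses: single compound dose of 20 µM, 1% DMSO final / Incubation: 16 min enzyme reaction, ambient temperature / Signal: fluorescence, excitation 544 nm and emission 590 nm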
L major viab – Leishmania major promastigote growth inhibition, primary screen. inhibition, % at 10 µM. AID 1063, 2008. actives 9% (n = 200,000). Leishmania major promastigotes, resazurin fluorescence viability;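 also: promastigotes grown with compound for 44 hours at 28 °C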
PfG6PD inh – PfG6PD enzyme inhibitors, primary screen, biochemical, fluorescence intensity, uHTS; PfGluPho enzyme, NADPH resazurin-diaphorase fluorescence; inhibition, % at 20 µM; actives 0.78% (n = 350,000); AID 504690, 2011;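 active = inhibition reaching at least a set limit at 20 µM in the primary screen, cut at about 59% in these data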;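 also: 0% = DMSO wells with substrate and 100% = DMSO wells lacking glucose-6-phosphate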
PfGluPho conf – PfG6PD inhibitors, hit retest, confirmation, biochemical, fluorescence intensity, single concentration | inhibition, % at 20 µM | shares compounds with PfG6PD inh | actives 34% (n = 2,400) | recombinant PfGluPho, NADPH-diaphorase-resazurin fluorescence | AID 504753, 2011;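 active = inhibition of at least 50% at 20 µM in any single replicate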;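 also: 0% = DMSO with substrate and 100% = DMSO lacking glucose-6-phosphate substrate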
Diaph ctr 10uM – diaphorase inhibitors and chemical oxidizers, confirmation, counter-screen for P. falciparum G6PD inhibitor project, biochemical, fluorescence intensity, 10 µM NADPH; shares compounds with PfG6PD inh; diaphorase-coupled resazurin reduction, NADPH 10 uM; inhibition, % at 20 µM; actives 39% (n = 820);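 active = average inhibition reaching 50% or more with the compound at 20 µM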;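 also: resorufin red fluorescence formed as diaphorase reduces resazurin using NADPH; 0% = DMSO with enzyme and 100% = DMSO without enzyme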
Diaphorase 30uM – diaphorase inhibitors and chemical oxidizers, confirmation, counter-screen for P. falciparum G6PD inhibitor project, biochemical, fluorescence intensity, 30 µM NADPH. shares compounds with PfG6PD inh. Diaphorase/resazurin coupled assay, resorufin fluorescence. inhibition, % at 20 µM. actives 29% (n = 820). AID 504863, 2011;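 active = inhibition averaging 50% or more, tested at 20 µM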;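 also: 0% = DMSO with enzyme and 100% = DMSO wells lacking diaphorase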
An asterisk follows results filed as active; nt = not tested or not shown. The entries come from a sample that favours hits as a whole. Rule as the data show it, unless noted: active = inhibition above about 50%; inactive = the rest.

SMILES	Diaphorase inh	Redox H2O2 prof	G6PDH counter	Diaphorase act	L major viab	PfG6PD inh	PfGluPho conf	others
COc1cc(CN(C(=O)c2cccs2)C2CCS(=O)(=O)C2)cc(OC)c1OC (stereo not given)	nt	nt	nt	nt	nt	6	nt
Oc1ccc(Cl)cc1CNCC1CCCCC1	nt	nt	nt	nt	nt	-5	nt
O=C(Nc1cccnc1)NC1CCCCC1	4	-1	3	1	-1	-4	nt
Cc1cc(C)c(NC(=S)NCC2CCN(C(C)c3ccccc3)C2)c(C)c1 (stereo not given)	6	7	1	0.9	29	84*	76*	Diaph ctr 10uM=0;Diaphorase 30uM=-3
Cc1cc(C)c2c(=O)n3c(nc2c1)C(Cc1ccc(O)cc1)NC(=O)c1cccnc1-3 (stereo not given)	nt	nt	nt	nt	nt	1	nt
CCOc1ccc(C(C)=O)cc1CSC(=N)N	6	0	9	0.9	-2	-10	nt
Cc1ccc(CSCC(=O)N/N=C/c2sccc2C)cc1	15	0	2	0.9	12	78*	52*	Diaph ctr 10uM=63*;Diaphorase 30uM=54*
CCOC(=O)C1C(=O)NC(SCC(=O)Nc2nccs2)=C(C#N)C1c1ccccc1OCC (stereo not given)	8	1	-4	0.9	24	70*	31
CC1CCC(C(C)C)C(OCC(O)CNC(C)C)C1 (stereo not given)	nt	nt	nt	nt	nt	-15	nt
O=C(CSc1ccccc1)Nc1nnc(COc2ccc(Cl)cc2)s1	8	-1	18	0.9	-9	78*	43
O=C(CSc1ncn(-c2ccccc2)n1)N1CCc2ccccc21	13	0	-28	0.9	0	60*	6
N=C(N)c1ccc(N=Nc2c(O)ccc3c2[nH]c2ccccc23)cc1	nt	nt	nt	nt	nt	78*	20
CC1CCC(NC(=O)c2cc3c(s2)CCCC3)CC1 (stereo not given)	nt	nt	nt	nt	nt	10	nt
COc1ccc(OC)c(NC(=O)COC(=O)/C=C/c2c(C)nn(C3CCS(=O)(=O)C3)c2Cl)c1 (stereo not given)	1	2	5	1	2	0	nt
Cn1c2ccccc2c(=O)c2cc(C#Cc3cccc(N)c3)ccc21	nt	nt	nt	nt	nt	62*	21
CCOC(=O)Cc1c(C)nc2cc(-c3ccc(Cl)cc3)[nH]n2c1=O	7	1	4	0.9	-9	-34	nt
Cc1ccc2cccc(S(=O)(=O)N3CCCc4ccccc43)c2n1	23	1	9	0.8	22	67*	33
O=C1CCC[C@@H]2[C@@H](Cc3ccccc3)[C@H](N3CCN(c4ccccc4)CC3)C[C@@H]3CCN1[C@@H]32	nt	nt	nt	nt	nt	107*	56*	Diaph ctr 10uM=60*;Diaphorase 30uM=47
COc1ccc2oc(C)c(C(=O)c3ccc([N+](=O)[O-])cc3)c2c1	18	-1	-4	0.8	12	67*	15
CCOC(=O)CSc1nnc(NC(=O)c2cccc([N+](=O)[O-])c2)s1	15	0	10	0.9	-4	80*	58*	Diaph ctr 10uM=51*;Diaphorase 30uM=39
CCN(CC)CCC(O)(c1ccccc1)C1CCCCC1 (stereo not given)	nt	nt	nt	nt	nt	-33	nt
Cc1c(Cl)c([N+](=O)[O-])nn1CCCC(=O)Nc1sc2c(c1C#N)CCC2	23	-3	-36	0.8	21	38	nt
CCCn1c(N)c(C(=O)COc2ccc(Br)cc2F)c(=O)n(C)c1=O	-6	-1	4	1.1	1	16	nt
O=C(Nc1cccc(S(=O)(=O)Nc2ccccc2F)c1)c1ccc2ccccc2n1	26	-1	2	0.7	5	76*	49
Cc1ccn2c(Cc3ccccc3)c(-c3ccc(Br)cc3)nc2c1	nt	nt	nt	nt	nt	108*	25
SMILES	Diaphorase inh	Redox H2O2 prof	G6PDH counter	Diaphorase act	L major viab	PfG6PD inh	PfGluPho conf	others
COc1ccc(CCC(C)NC2CCCCCCC2)cc1 (stereo not given)	nt	nt	nt	nt	nt	-6	nt
O=C(N/N=C/c1cccc([N+](=O)[O-])c1)C(=O)N1CCCCCC1	nt	nt	nt	nt	nt	80*	58*	Diaph ctr 10uM=60*;Diaphorase 30uM=47
Cn1c(C(=O)NCCCN2CCOCC2)cc2c(=O)n(C)c3ccccc3c21	17	-1	1	0.8	15	24	nt
CCOC(=O)C1=C(CSc2nc(-c3ccncc3)ccc2C#N)OC(N)=C(C#N)C1c1ccc(OC)cc1 (stereo not given)	14	1	9	0.9	13	59*	10
CCN(CC)CCCN(Cc1cc2cc3c(cc2[nH]c1=O)OCCO3)C(=O)Nc1ccc(F)cc1	2	-1	18	1	22	9	nt
Cc1cccc(C(=O)OCC(=O)N2CCCC2=O)c1[N+](=O)[O-]	nt	nt	nt	nt	nt	4	nt
N#Cc1ccccc1OCC(=O)Nc1c(C(=O)C2CC2)oc2ccccc12	2	0	5	1	13	-7	nt
COc1cc(/C=C2\SC(c3ccc(C)cc3)=NC2=O)ccc1O	36	0	-70	0.6	100*	64*	54*	Diaph ctr 10uM=2;Diaphorase 30uM=-4
COc1cccc(OCc2cc(C(=O)NCc3cnc4ccccn34)no2)c1	nt	nt	nt	nt	nt	0	nt
COc1ccc2c(c1)O/C(=C\c1sccc1C)C2=O	14	0	-58	0.9	3	-7	nt
O=C(OCc1nc(-c2ccccc2Cl)no1)c1ccco1	nt	nt	nt	nt	nt	19	nt
COC(=O)c1sc2nc(C)cc(C)c2c1N	16	-1	0	0.8	7	7	nt
C/C(Cn1nnc([N+](=O)[O-])n1)=N\NC(=O)c1ccc(O)cc1O	18	0	8	0.8	-3	49	67*	Diaph ctr 10uM=23;Diaphorase 30uM=31
CCc1cc[n+](C2=C([O-])c3ccccc3C(=O)/C2=N\S(=O)(=O)c2cccs2)cc1	21	-1	51*	0.8	99*	95*	72*	Diaph ctr 10uM=66*;Diaphorase 30uM=75*
Cc1onc(C(=O)Nc2sc3c(c2C(N)=O)CCCC3)c1[N+](=O)[O-]	nt	nt	nt	nt	nt	64*	47
N=c1n(CCN2CCOCC2)c2ccccc2n1CC(=O)c1ccc(Cl)c(Cl)c1	3	2	11	1	66*	114*	1
